Source: PubChem (several laboratories)
EBI2 block – EBI2 (human) antagonism; P32249; EBI2 beta-arrestin recruitment, luminescence, 7a,25-OHC stimulated; inhibition, % at 5 µM; 360,000 tested, 0.81% active; in the data active means inhibition above about 38%;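 further: enzyme fragment complementation signal reports receptor beta-arrestin coupling in cells; 0% = agonist plus DMSO wells and 100% = wells without agonist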
Target sequence (P32249 whole entry, looked up, the tested form may be a part): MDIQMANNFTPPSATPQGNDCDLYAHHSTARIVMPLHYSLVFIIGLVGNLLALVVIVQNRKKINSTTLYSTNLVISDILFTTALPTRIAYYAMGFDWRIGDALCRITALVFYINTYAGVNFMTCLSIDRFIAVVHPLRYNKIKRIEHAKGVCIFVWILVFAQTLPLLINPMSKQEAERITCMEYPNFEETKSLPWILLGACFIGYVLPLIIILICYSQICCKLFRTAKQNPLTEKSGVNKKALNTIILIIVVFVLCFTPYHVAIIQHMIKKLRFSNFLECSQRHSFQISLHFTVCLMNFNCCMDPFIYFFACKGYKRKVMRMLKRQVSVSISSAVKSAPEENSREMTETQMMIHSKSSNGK
MC4R antagonist – human MC4R antagonism in cAMP assay | P32245 | MC4R-expressing cells, MTII-stimulated cAMP, LANCE TR-FRET | inhibition, % at 6.5 µM | 360,000 tested, 0.48% active;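 active means inhibition above its plate's cutoff, the mean of tested wells on that plate plus 3 SD, cut at about 29% in these data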;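 further: 0% = Melanotan II alone and 100% = Melanotan II plus saturating MCL0020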
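material = U2OS cells stably expressing human melanocortin 4 receptor (MC4R) | also added = Melanotan II challenge | dosing = single nominal compound dose of 6.5 µM | detection = TR-FRET with Eu-cAMP and labeled anti-cAMP, 671 nm | replication = singlicate | timing = compound 30 min, challenge 1 h, detection 1 h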
Exocytosis inh – lytic granule exocytosis inhibition | TALL-104 LAMP-1 surface exposure, flow cytometry; cells stimulated with thapsigargin and PMA | inhibition, % at 10 µM | 360,000 tested, 0.66% active | AID 651702;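 active means inhibition above about 55%, limit read from the data; inconclusive means no clear call, values can overlap the other calls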
Myeloid diff 2 – promotes myeloid progenitor differentiation. 360,000 tested, 1% active. AID 624256. calls only at 10 µM. ER-HoxA9 myeloid progenitors, lysozyme-GFP differentiation, flow cytometry;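 active means normalized GFP-positive differentiation at or above the plate's own cutoff, the solvent-only control mean plus 3 SD; inconclusive means no clear call, values can overlap the other calls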;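 further: cells exposed to compound for four days before flow analysis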
MC4R ag barr – activates human MC4R beta-arrestin recruitment | P32245 | activation, % at 8.9 µM | U2OS MC4R beta-arrestin complementation, luminescence; percent of melanotan II response, DMSO zero | 360,000 tested, 0.98% active;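 active means activation above a per-plate cutoff, the mean activation of sample wells on that plate plus 3 SD, cut at about 8% in these data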
* = called active by the depositor; i = inactive; ? = inconclusive; . = no result shown; + = active, no number. Most compounds without a hit are left out; they make up all but 3.7% or so of the library.

SMILES	EBI2 block	MC4R antagonist	Exocytosis inh	Myeloid diff 2	MC4R ag barr
O=C(NNC(=O)c1ccc([N+](=O)[O-])o1)c1ccccc1	-1.1	-13.0	0.6	+	0.5
OC[C@@H]1CN(CCN2CCOCC2)C[C@H](n2cnc3c(NC4CCC4)ncnc32)O1	0.1	13.4	-0.7	i	-0.9
CCN1C(=O)c2ccc(C(=O)NCc3ccc4c(c3)OCO4)cc2C1=O	7.9	-5.8	4.7	i	-0.7
CNc1ccc(C(=O)OCC(=O)NC(=O)NC2CCCC2)cc1[N+](=O)[O-]	4.8	-3.1	-2.1	?	1.6
O=C(c1cc(C2CCCCN2S(=O)(=O)c2ccc(F)cc2F)on1)N1CCOCC1 (stereo not drawn)	-6.1	21.1	2.1	i	0.5
O=C(C[C@H]1C/C=C\C[C@@H](Cc2ccc(F)cc2)C(=O)OC[C@H]2CCCN2C1=O)NCCO	1.8	4.2	28.3	i	-2.2
COc1cc(NC(=O)COc2c(C)cc(C)cc2[N+](=O)[O-])c(OC)cc1Cl	15.2	6.9	-6.9	i	8.4*
CC1CCCN(C(=O)c2cc3c(-c4ccc(Cl)cc4)nn(C)c3s2)C1 (stereo not drawn)	23.8	6.2	-8.5	+	3.8
COc1cccc(NC(=O)C(=O)N2CCOCC2)c1	-7.0	-4.5	-3.5	+	-2.2
COc1cccc(CC2(CO)CCCN(Cc3cn[nH]c3-c3ccccc3)C2)c1 (stereo not drawn)	3.9	2.7	11.8	+	-1.3
COc1ccccc1NC(=O)c1cc2c(CO)cnc(C)c2oc1=Nc1ccccc1	9.2	9.6	80.6*	i	-0.4
CCN(CC)CCn1c(SCC(=O)Nc2cccc(OC)c2)nc2c(sc3ccccc32)c1=O	4.3	2.2	69.4*	i	2.0
CC(=O)Nc1ccc(/C(C)=N/NC(=O)c2ccc(COc3ccccc3Cl)o2)cc1	-7.4	13.4	-7.9	i	0.2
O=C(O)c1ccc([N+](=O)[O-])c(CS(=O)(=O)c2ccc(Cl)cc2)c1	-11.7	7.0	-0.1	i	-2.3
CCCN1CCN(S(=O)(=O)c2ccc(-n3cnnn3)cc2)CC1	-3.6	-3.4	-7.6	i	-1.3
Cc1ccc[n+](Cc2ccc([N+](=O)[O-])cc2)c1	-3.1	3.5	2.6	i	-3.7
CC1CC(=O)C2=C(C1)Nc1ccccc1N(C(=O)COc1ccccc1)C2c1ccco1 (stereo not drawn)	-0.9	4.4	4.0	+	-1.1
COc1cccc(-n2nc(C(=O)Nc3ccc4c(c3)OCO4)c3ccccc3c2=O)c1	7.4	17.4	-2.5	i	1.9
CC(=O)Nc1ccc(S(=O)(=O)NCCSCc2cccc(Cl)c2)cc1	-10.0	13.9	2.6	+	-1.7
Cc1noc(/C=C/c2ccccn2)c1[N+](=O)[O-]	-48.1	-2.4	-0.2	+	0.2
CCS(=O)(=O)N1N=C(c2ccc(NS(C)(=O)=O)cc2)CC1c1ccccc1 (stereo not drawn)	1.5	9.7	-3.7	+	-2.5
CCN(CC)c1ccc(/C=C/c2cc(-c3ccccc3)c3ccccc3n2)cc1	2.8	3.4	-13.9	+	-1.5
CCN(CCCNC(=O)CN1C(=O)COc2ccc(S(=O)(=O)N3CCC(C)CC3)cc21)Cc1ccccc1	12.5	-1.6	-3.2	?	-0.1
O=C(NCC(F)(F)F)c1[nH]c(C(F)(F)F)nc1-c1ccccc1	0.7	.	-0.2	i	.
O=C(Nc1ccc(CSc2ccccc2)cc1)c1ccccc1	-2.8	5.3	1.6	i	-1.8
CCOc1ccc(NC(=O)CN2CCN(CC(=O)Nc3ccc(Cl)c(C(F)(F)F)c3)CC2)cc1	43.1*	10.5	4.4	i	4.7
CC(/C=C/c1ccco1)=N\NC(=O)CNc1ccc2ccccc2c1	0.8	4.7	100.0*	i	-0.9
Cc1cccc(OCc2nnc(SCC(=O)NCc3ccc4c(c3)OCO4)o2)c1	-1.0	6.4	-1.3	i	0.7
O=S(=O)(Nc1nc2ccccc2nc1NCc1ccco1)c1ccccc1	2.5	3.1	-1.1	+	-0.6
